Data set [1] in a line: in vitro. Conditions: monkey, Vero cells.
Data set [2] is described as follows: in vitro. Conditions: monkey, Vero cells. This is another data set of the same source.
Data set [3] in a line: in vitro. Conditions: monkey, Vero cells. The source holds these as a separate data set.
Data set [4] has as its system Leishmania donovani. Put plainly: Antileishmanial activity against Leishmania donovani MHOM/IN/95/9515 promastigotes assessed as inhibition of parasite growth incubated for 48 hrs by resazurin staining based analysis. Format: functional, organism-based. Conditions: MHOM/IN/95/9515, 48 h.
The nature of data set [5]: in vitro. Conditions: monkey, Vero cells. This is another data set of the same source.
Data set [6] relates to Leishmania donovani. Put plainly: Antileishmanial activity against Leishmania donovani MHOM/IN/95/9515 amastigote assessed as inhibition of parasite growth incubated for 72 hrs by resazurin staining based analysis. Conditions: MHOM/IN/95/9515, 72 h.
Data set [7] has as its system Trypanosoma cruzi. Briefly: Antitrypanosomal activity against bloodstream Trypanosoma cruzi trypomastigotes infected in African green monkey Vero cells assessed as parasite growth inhibition incubated for 48 hrs by resazurin assay.
Data set [8] is described as follows: Selectivity index, ratio of IC50 for cytotoxicity against human THP-1 cells assessed as inhibition of cell growth to IC50 for antileishmanial activity against Leishmania donovani MHOM/IN/95/9515 amastigote assessed as inhibition of parasite growth. Format: functional.
The nature of data set [9]: Selectivity index, ratio of IC50 for cytotoxicity against African green monkey Vero cells assessed as inhibition of cell growth to IC50 for antitrypanosomal activity against Trypanosoma cruzi epimastigotes assessed as parasite growth inhibition. Format: toxicity, cell-based. Conditions: read-out: Ratio IC50.
Data set [10] concerns Leishmania major. Briefly: Antileishmanial activity against Leishmania major IR-173 promastigotes assessed as inhibition of parasite growth incubated for 48 hrs by resazurin staining based analysis. Format: functional, organism-based. Conditions: IR-173, 48 h. An outline of the steps:
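Logarithmic-phase promastigotes (1.25 × 10^6 cells per mL) grown in supplemented M199 with 10% FBS, pH 7.3–7.4, 26 °C. […] 48 h at 26 °C, then resazurin 24 h in the dark. Absorbance 570 minus 600 nm. IC50 by non-linear regression, mean ± SD of three biological replicates.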

Data set [11] deals with Trypanosoma cruzi. Briefly: Antitrypanosomal activity against Trypanosoma cruzi epimastigotes assessed as parasite growth inhibition incubated for 48 hrs by resazurin staining based analysis. Format: functional, organism-based.
Data set [12] has as its system Leishmania major. Briefly: Selectivity index, ratio of IC50 for antileishmanial activity against Leishmania major IR-173 promastigotes assessed as inhibition of parasite growth to IC50 for antileishmanial activity against Leishmania major IR-173 amastigote assessed as inhibition of parasite growth. Format: functional.
Data set [13] deals with Leishmania major. Put plainly: Antileishmanial activity against Leishmania major IR-173 amastigote assessed as inhibition of parasite growth incubated for 72 hrs by resazurin staining based analysis. Conditions: IR-173, 72 h.
Data set [14] concerns Leishmania donovani. Put plainly: Selectivity index, ratio of IC50 for antileishmanial activity against Leishmania donovani MHOM/IN/95/9515 promastigotes assessed as inhibition of parasite growth to IC50 for antileishmanial activity against Leishmania donovani MHOM/IN/95/9515 amastigote assessed as inhibition of parasite growth. Format: functional.
In another data set the test system is THP-1. Put plainly: cells. Format: functional, cell-based. Conditions: Homo sapiens, THP-1, 72 h.
Data set [15] in a line: Selectivity index, ratio of IC50 for cytotoxicity against human THP-1 cells assessed as inhibition of cell growth to IC50 for antitrypanosomal activity against Trypanosoma cruzi trypomastigotes assessed as parasite growth inhibition. Format: functional.
Data set [16] in a line: Selectivity index, ratio of IC50 for cytotoxicity against African green monkey Vero cells assessed as inhibition of cell growth to IC50 for antitrypanosomal activity against Trypanosoma cruzi trypomastigotes assessed as parasite growth inhibition. Format: toxicity, cell-based. Conditions: read-out: Ratio IC50.
The test system of data set [17] is Trypanosoma cruzi. Briefly: Selectivity index, ratio of IC50 for antitrypanosomal activity against Trypanosoma cruzi epimastigote assessed as parasite growth inhibition to IC50 for antitrypanosomal activity against Trypanosoma cruzi trypomastigotes assessed as parasite growth inhibition. Format: functional.

For `O=[N+]([O-])c1ccc(/C=N/N=C/c2ccc(Br)cc2)o1`, the selectivity ratio in “in vitro [1]” turned out to be 16; in “in vitro [2]” it was 28; in “in vitro [3]” it was 159; in the data set “in vitro [5]” it was 133; in data set [9] it was 2. In addition, the half-maximal inhibitory concentration (IC50) in the data set with Leishmania donovani [4] is 3560 nM; in the data set with Leishmania donovani [6] it was 6410 nM; in the data set on Trypanosoma cruzi [7], more than 10 µM; with Leishmania major [10], 750 nM; in the data set with Trypanosoma cruzi [11], 46200 nM; in the data set on Leishmania major [13], 0.63 µM. Besides, the 50% inhibitory concentration (IC50) in the data set with THP-1 was more than 100 µM. Moreover, the “Ratio IC50” value in data set [8] came out at 16; in the data set with Leishmania major [12], 1.19; with Leishmania donovani [14], 0.56.
`O=[N+]([O-])c1ccc(/C=N/N=C/c2ccc(Cl)cc2)o1`: the selectivity ratio is 149 in “in vitro [2]”; 40 in “in vitro [3]”; 238 in the data set “in vitro [5]”; 33 in data set [16]; 41 in [9]. Also, the results for the “Ratio IC50” value (in [15]; with Trypanosoma cruzi [17]; in the data set on Leishmania major [12]) were 33, 0.79 and 0.17, respectively. Moreover, the IC50 was 670 nM in the data set on Leishmania donovani [4]; more than 10000 nM in the data set on Leishmania donovani [6]; 3.05 µM in the data set with Trypanosoma cruzi [7]; 420 nM in the data set on Leishmania major [10]; 2410 nM in the data set on Trypanosoma cruzi [11]; 2.47 µM in the data set with Leishmania major [13]. Also, in the data set on THP-1, the IC50 was more than 100 µM.
For `O=[N+]([O-])c1ccc(/C=N/N=C/c2ccc([N+](=O)[O-])o2)cc1`, the selectivity ratio amounted to 22 in “in vitro [1]”; 17 in “in vitro [2]”; 1 in “in vitro [3]”; 17 in the data set “in vitro [5]”; 15 in [16]; 4 in [9]. Moreover, the “Ratio IC50” value in [15] is 21; in [8] it was 32; in the data set with Trypanosoma cruzi [17], 3.37; with Leishmania major [12] it was 0.09; with Leishmania donovani [14] it was 1.32. The concentration for half-maximal inhibition (IC50) with Leishmania donovani [4] amounted to 700 nM; in the data set on Leishmania donovani [6] it was 530 nM; in the data set on Trypanosoma cruzi [7], 0.78 µM; in the data set on Leishmania major [10], 700 nM; in the data set on Trypanosoma cruzi [11], 2630 nM; in the data set with Leishmania major [13], 7.9 µM. Besides, in the data set with THP-1, half-maximal inhibition (IC50) required 16.8 µM.
In the case of `O=Cc1ccc([N+](=O)[O-])o1`, the selectivity ratio in the data set “in vitro [3]” stood at 3; in “in vitro [5]”, 2. Moreover, the IC50 with Leishmania donovani [4] was more than 10000 nM; in the data set on Leishmania donovani [6] it was 2680 nM; in the data set on Trypanosoma cruzi [7], more than 10 µM; in the data set with Leishmania major [10] it was 7940 nM; in the data set with Trypanosoma cruzi [11], more than 10000 nM; with Leishmania major [13], 5.6 µM. For the same molecule, in the data set with THP-1, inhibition was half-maximal at 80.9 µM (IC50). Also, the figures for the “Ratio IC50” value (in [8]; in the data set on Leishmania major [12]) were 30 and 1.42, respectively.

Source of the values: ChEMBL document CHEMBL5329184, “Design, synthesis, electrochemistry and anti-trypanosomatid hit/lead identification of nitrofuranylazines” (RSC Med Chem, 2023).
